The structures appear in SMILES notation. Calls of active or inactive are those of the source. The calls are words filed in the database; no cut-off is given here. Some results are limits rather than exact numbers.

Series [1] has as its system L1210. Briefly: Antileukemic activity against mouse L1210 cells allografted in BDF1 mouse assessed as increase in life span of host at 27.8 umol/kg, ip relative to control. Type of series: functional. In outline: (§1)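 BDF1 mice, 5 weeks old, were inoculated ip with 5×10^5 L1210 cells; test groups had 4 males and 4 females, controls 5 males and 5 females. A single ip dose was given on the day after inoculation, as a suspension in vehicle for the insoluble compounds. Read-out was increase in life span over controls, with survivors past 30 days counted as 30 days.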

The subject of series [2] is L1210. As to the kind of experiment: Antileukemic activity against mouse L1210 cells allografted in BDF1 mouse assessed as host survival at 5.56 umol/kg, ip after 30 days. It counts as functional, organism-based. In outline: (§2)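 BDF1 mice, 5 weeks old, were inoculated ip with 5×10^5 L1210 cells in 0.1 ml saline. Test groups were 4 male and 4 female mice; controls were 5 male and 5 female. Insoluble compounds were suspended in vehicle. Dosing was ip, either once on the day after inoculation or daily for 5 days. Read-out was increase in life span over controls. Mice alive beyond 30 days were counted as 30 days and scored as survivors.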

For series [3], the system named is L1210. As to the kind of experiment: Antileukemic activity against mouse L1210 cells allografted in BDF1 mouse assessed as host survival at 65.8 umol/kg, ip after 30 days. Type of series: functional, organism-based. The procedure, abridged: as §2
Series [4] relates to L1210. Briefly: Antileukemic activity against mouse L1210 cells allografted in BDF1 mouse assessed as increase in life span of host at 132 umol/kg, ip relative to control. Type of series: functional. The procedure, abridged: as §2
In series [5] the test system is L1210. As to the kind of experiment: Antileukemic activity against mouse L1210 cells allografted in BDF1 mouse assessed as increase in life span of host at 65.8 umol/kg, ip relative to control. It counts as functional. The procedure, abridged:
as §1

In series [6] the test system is L1210. Briefly: Antileukemic activity against mouse L1210 cells allografted in BDF1 mouse assessed as increase in life span of host at 26.3 umol/kg, ip relative to control. Type of series: functional. The procedure, abridged:
as §1

Series [7] concerns L1210. As to the kind of experiment: Antileukemic activity against mouse L1210 cells allografted in BDF1 mouse assessed as host survival at 132 umol/kg, ip after 30 days. Type of series: functional, organism-based. In outline:
as §2

The subject of series [8] is L1210. Briefly: Antileukemic activity against mouse L1210 cells allografted in BDF1 mouse assessed as increase in life span of host at 5.56 umol/kg, ip relative to control. Type of series: functional. In outline:
as §1

Series [9] is described as follows: Solubility of the compound. It counts as physicochemical.
The subject of series [10] is L1210. As to the kind of experiment: Antileukemic activity against mouse L1210 cells allografted in BDF1 mouse assessed as host survival at 5.74 umol/kg, ip after 30 days. Type of series: functional, organism-based. The procedure, abridged: as §2
Series [11] deals with L1210. Briefly: Antileukemic activity against mouse L1210 cells allografted in BDF1 mouse assessed as host survival at 287 umol/kg, ip after 30 days. It counts as functional, organism-based. In outline: as §2
In series [12] the test system is L1210. Briefly: Antileukemic activity against mouse L1210 cells allografted in BDF1 mouse assessed as host survival at 26.3 umol/kg, ip after 30 days. It counts as functional, organism-based. The procedure, abridged:
as §2

For series [13], the system named is L1210. As to the kind of experiment: Antileukemic activity against mouse L1210 cells allografted in BDF1 mouse assessed as increase in life span of host at 71.8 umol/kg, ip relative to control. It counts as functional. In outline: as §1
Series [14] concerns L1210. Briefly: Antileukemic activity against mouse L1210 cells allografted in BDF1 mouse assessed as increase in life span of host at 5.74 umol/kg, ip relative to control. Type of series: functional. In outline:
as §1

Series [15] has as its system L1210. Briefly: Antileukemic activity against mouse L1210 cells allografted in BDF1 mouse assessed as increase in life span of host at 144 umol/kg, ip relative to control. It counts as functional. In outline: as §2
Series [16] deals with L1210. As to the kind of experiment: Antileukemic activity against mouse L1210 cells allografted in BDF1 mouse assessed as increase in life span of host at 287 umol/kg, ip relative to control. It counts as functional. In outline: as §1
The test system of series [17] is L1210. Briefly: Antileukemic activity against mouse L1210 cells allografted in BDF1 mouse assessed as increase in life span of host at 28.7 umol/kg, ip relative to control. It counts as functional. The procedure, abridged:
as §1

For series [18], the system named is L1210. Briefly: Antileukemic activity against mouse L1210 cells allografted in BDF1 mouse assessed as host survival at 28.7 umol/kg, ip after 30 days. Type of series: functional, organism-based. In outline:
as §2

The test system of series [19] is L1210. Briefly: Antileukemic activity against mouse L1210 cells allografted in BDF1 mouse assessed as increase in life span of host at 4.87 umol/kg, ip relative to control. It counts as functional. The procedure, abridged:
as §1

In series [20] the test system is L1210. Briefly: Antileukemic activity against mouse L1210 cells allografted in BDF1 mouse assessed as increase in life span of host at 27.9 umol/kg, ip relative to control. Type of series: functional. In outline: as §1
In series [21] the test system is L1210. As to the kind of experiment: Antileukemic activity against mouse L1210 cells allografted in BDF1 mouse assessed as host survival at 4.87 umol/kg, ip after 30 days. It counts as functional, organism-based. The procedure, abridged: as §2
In series [22] the test system is L1210. As to the kind of experiment: Antileukemic activity against mouse L1210 cells allografted in BDF1 mouse assessed as increase in life span of host at 69.8 umol/kg, ip relative to control. It counts as functional. In outline:
as §1

The species entered for series [23] is Mus musculus. As to the kind of experiment: Toxicity in mouse L1210 cells allografted BDF1 mouse. Type of series: organism-based.
For series [24], the system named is L1210. As to the kind of experiment: Antileukemic activity against mouse L1210 cells allografted in BDF1 mouse assessed as host survival at 1.11 umol/kg, sc qd for 5 days measured after 30 days. It counts as functional, organism-based.
Series [25] concerns L1210. As to the kind of experiment: Antileukemic activity against mouse L1210 cells allografted in BDF1 mouse assessed as host survival at 27.8 umol/kg, po qd for 4 days measured after 30 days. It counts as functional, organism-based.
In series [26] the test system is L1210. As to the kind of experiment: Antileukemic activity against mouse L1210 cells allografted in BDF1 mouse assessed as host survival at 278 umol/kg, ip after 30 days. It counts as functional, organism-based. The procedure, abridged:
as §2

Series [27] concerns L1210. Briefly: Antileukemic activity against mouse L1210 cells allografted in BDF1 mouse assessed as host survival at 5.56 umol/kg, po qd for 4 days measured after 30 days. Type of series: functional, organism-based.
For series [28], the system named is L1210. Briefly: Antileukemic activity against mouse L1210 cells allografted in BDF1 mouse assessed as host survival at 5.56 umol/kg, ip qd for 5 days measured after 30 days. Type of series: functional, organism-based. The procedure, abridged: as §2
Series [29] deals with L1210. Briefly: Antileukemic activity against mouse L1210 cells allografted in BDF1 mouse assessed as host survival at 5.56 umol/kg, sc qd for 5 days measured after 30 days. Type of series: functional, organism-based.
Series [30] deals with L1210. As to the kind of experiment: Antileukemic activity against mouse L1210 cells allografted in BDF1 mouse assessed as host survival at 27.8 umol/kg, sc qd for 5 days measured after 30 days. It counts as functional, organism-based.
Series [31] concerns L1210. As to the kind of experiment: Antileukemic activity against mouse L1210 cells allografted in BDF1 mouse assessed as host survival at 13.8 umol/kg, ip qd for 5 days measured after 30 days. Type of series: functional, organism-based. In outline: as §2
Series [32] concerns L1210. Briefly: Antileukemic activity against mouse L1210 cells allografted in BDF1 mouse assessed as host survival at 1.11 umol/kg, ip qd for 5 days measured after 30 days. It counts as functional, organism-based. In outline: as §2
In series [33] the test system is L1210. Briefly: Antileukemic activity against mouse L1210 cells allografted in BDF1 mouse assessed as host survival at 13.8 umol/kg, po qd for 4 days measured after 30 days. It counts as functional, organism-based.
In series [34] the test system is L1210. As to the kind of experiment: Antileukemic activity against mouse L1210 cells allografted in BDF1 mouse assessed as host survival at 139 umol/kg, ip after 30 days. Type of series: functional, organism-based. The procedure, abridged: as §2
The subject of series [35] is L1210. Briefly: Antileukemic activity against mouse L1210 cells allografted in BDF1 mouse assessed as host survival at 13.8 umol/kg, sc qd for 5 days measured after 30 days. Type of series: functional, organism-based.
In series [36] the test system is L1210. As to the kind of experiment: Antileukemic activity against mouse L1210 cells allografted in BDF1 mouse assessed as host survival at 5.21 umol/kg, ip after 30 days. It counts as functional, organism-based. The procedure, abridged: as §2
In series [37] the test system is L1210. Briefly: Antileukemic activity against mouse L1210 cells allografted in BDF1 mouse assessed as host survival at 27.8 umol/kg, ip after 30 days. Type of series: functional, organism-based. In outline: as §2

Consider `CCC1(O)C(=O)OCc2c1cc1n(c2=O)CC2Cc3ccccc3N(C=O)C12` (mixture of isomers), for which the ILS at 27.8 µmol/kg in series [1] was over 244%. For the same molecule, the result in [2], in series [3] and in series [7] was inactive. The ILS at 132 µmol/kg in series [4] was -3%. Further, the ILS at 65.8 µmol/kg in series [5] is -9%. In addition, the ILS at 26.3 µmol/kg in series [6] is -6%. Moreover, the ILS at 5.56 µmol/kg in series [8] stood at 34%. Further, the solubility entry in series [9] is recorded as “Insoluble”.
Consider `CCC1(O)C(=O)OCc2c1cc1n(c2=O)Cc2cc3ccccc3nc2-1` (racemic), for which the result in series [10], in series [11], in series [12] and in series [18] was inactive. Moreover, the ILS at 71.8 µmol/kg in series [13] was over 155%. Also, the ILS at 5.74 µmol/kg in series [14] came to 16%. The ILS at 144 µmol/kg in series [15] is over 60%. In [16], the ILS at 287 µmol/kg was -43%. Besides, the ILS at 26.3 µmol/kg in series [6] amounted to 6%. Further, the ILS at 28.7 µmol/kg in series [17] stood at 84%. For the same molecule, in series [9], the solubility result is listed as “Insoluble”.
For `C#CCC1(O)C(=O)OCc2c1cc1n(c2=O)Cc2cc3ccccc3nc2-1` (racemic), the ILS at 4.87 µmol/kg in series [19] came to 58%. The ILS at 27.9 µmol/kg in [20] was over 117%. Also, in series [21], the outcome was inactive. Besides, in series [22], the ILS at 69.8 µmol/kg is over 149%. In series [23], the Activity entry was “Toxic”. Besides, the solubility entry in series [9] is “Insoluble”.
`C=CCC1(O)C(=O)OCc2c1cc1n(c2=O)Cc2cc3ccccc3nc2-1` (racemic): the outcome in series [10], in series [24], in series [25], in series [26], in series [27] and in series [28] was inactive. Further, the outcome in series [29], in series [30], in series [31], in [32], in [33] and in series [34] was inactive. For the same molecule, the result in series [35], in series [36] and in [37] was inactive.
